According to publication PMC10797327 (RSC Advances, 2024):

How the values were obtained:
MTT cell viability assay = type: cell-based, murine; conditions: mouse, RAW264.7 macrophage cells
Outline: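 RAW264.7 cells are cultured with test compound for 48 h, then viability is measured. CC50 is the concentration that reduces viability to 50%.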

IL-1β = IL-1β production in LPS-stimulated RAW264.7 cells; type: cell-based; conditions: Mus musculus, RAW264.7, 48 h, read-out: IC50 IL-1β
Outline: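 RAW264.7 macrophages stimulated with LPS and cultured for 48 h with test compound. Cytokine production is measured, and IC50 is taken as the concentration that reduces cytokine production by 50%.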

IC50 (IL-1β): 26.6 µM
SMILES: CC(=O)Oc1cccc2c1C(=O)c1c(OC(C)=O)cc(C(=O)O)cc1C2=O [Diacerein, diacerein]
CC50 at 48 h (MTT cell viability assay): 151 µM
